In brackets after ≈: the same amount, converted by molar mass.
What was measured:
[1] = test system: Mycobacterium tuberculosis; experiment: Antimycobacterial activity against Mycobacterium tuberculosis H37Rv after 14 days; type: functional; conditions: 336 h
Method in brief: (§1)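 Mtb H37Rv grown in MB 7H9 (10% albumin dextrose saline, 0.2% glycerol, 0.05% tween-80) to OD600nm 0.2, diluted 1000× and added to 96-well plates with compounds (50 mM DMSO stocks). Tested range 0.05 to 50 μM. Incubated 37 °C for 14 days; MIC determined per standard protocol.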

[2] = Lipophilicity, logP of compound; type: physicochemical; conditions: octanol/water
[3] = test system: Mycobacterium tuberculosis; experiment: Antimycobacterial activity against Mycobacterium tuberculosis; type: functional; method in brief: as §1
[4] = test system: Mycobacterium tuberculosis; experiment: Antimycobacterial activity against Mycobacterium tuberculosis H37Rv infected in human THP-1 cells assessed as reduction in microbial growth after 4 days by ten-fold serial dilution method; type: functional
Method in brief: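 PMA-differentiated THP-1 macrophages (2 × 10^5 per well) infected with Mtb H37Rv at MOI 1:10. At 4 h, extracellular bacteria removed with 200 μg ml–1 amikacin in RPMI for 2 h. At 24 h, cells were washed and given RPMI with drug at non-cytotoxic concentration for 4 days. Lysis in PBS–0.1% Triton X-100, then 10-fold serial dilutions plated on MB 7H11 for 3–4 weeks at 37 °C. Triplicate wells, mean + S.E.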

THP-1 [5] = experiment: Cytotoxicity against human THP1 cells assessed as redution in cell viability at 50 uM by WST-1 assay; type: cell-based; conditions: thp-1, 50 µM
Method in brief: (§2)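 THP-1 macrophages; viability read with the WST-1 cell proliferation kit following the manufacturer's protocol. Compounds came from 50 mM DMSO stocks, with 50 μM the highest final concentration tested.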

THP-1 [6] = experiment: Cytotoxicity against human THP1 cells assessed as redution in cell viability at 10 uM by WST-1 assay; type: cell-based; conditions: thp-1, 10 µM; method in brief: as §2

| Structure (SMILES) | MIC [1] | further results |
| --- | --- | --- |
| CC(C)c1nc2cc(C(=O)O)ccc2n1-c1ccc(C#N)cc1 | 50 µM (≈ 15.3 µg/mL) |  |
| CCN(CC)c1ccc(/C=C/C(=N/Nc2nc(C)cs2)C2=Cc3ccccc3C2)cc1 |  | logP [2]: 6.03; MIC90 [3]: 2.5 µg/mL (≈ 5.83 µM) |
| COc1cc(-n2c(C(C)C)nc3cc(C(=O)O)ccc32)cc(OC)c1O | 0.78 µM (≈ 0.278 µg/mL) | fold change (FC) [4]: 8 - 10; Activity (THP-1 [5]): Non-Toxic |
| CC(C)c1nc2cc(C(=O)O)ccc2n1Cc1cccc(F)c1 | 12.5 µM (≈ 3.9 µg/mL) |  |
| CC(C)c1nc2cc(C(=O)O)ccc2n1-c1ccc(N(C)C)cc1 | 50 µM (≈ 16.2 µg/mL) |  |
| COc1ccc(C(=O)N2CCC(Cn3c(C(C)C)nc4cc(C(=O)O)ccc43)CC2)cc1 | 50 µM (≈ 21.8 µg/mL) |  |
| CC(C)c1nc2cc(C(=O)O)ccc2n1-c1ccncc1 | 25 µM (≈ 7.03 µg/mL) |  |
| COc1cccc(-n2c(C(C)C)nc3cc(C(=O)O)ccc32)c1O | 0.78 µM (≈ 0.255 µg/mL) | Activity (THP-1 [5]): Non-Toxic |
| COc1ccc(S(=O)(=O)Nc2ccc3c(c2)NC(=O)Cn2c-3nc3ccccc32)cc1 | 1.56 µM (≈ 0.678 µg/mL) |  |
| COc1ccc(-n2c(C(C)C)nc3cc(C(=O)O)ccc32)cc1OC | 25 µM (≈ 8.51 µg/mL) |  |
| Nc1ccc2c(c1)NC(=O)Cn1c-2nc2ccccc21 | 0.0975 µM (≈ 0.0258 µg/mL) | fold change (FC) [4]: 8 - 10; Activity (THP-1 [5]): Non-Toxic |
| CC(C)c1nc2cc(C(=O)O)ccc2n1-c1ccccc1Cl | > 50 µM |  |
| CC(C)c1nc2cc(C(=O)O)ccc2n1CC1CCN(C(=O)c2ccc(F)cc2)CC1 | 50 µM (≈ 21.2 µg/mL) |  |
| CCOC(=O)C(=O)Nc1ccc2c(c1)NC(=O)Cn1c-2nc2ccccc21 | 0.78 µM (≈ 0.284 µg/mL) | Activity (THP-1 [5]): Non-Toxic |
| O=C(CCc1ccccc1)Nc1cc2nc(C3CCCCC3)[nH]c2cc1N1CC1 |  | logP [2]: 4.57 |
| O=C1Cn2c(nc3ccccc32)-c2ccc(NC(=O)c3ccc([N+](=O)[O-])cc3)cc2N1 | 0.195 µM (≈ 0.0806 µg/mL) | fold change (FC) [4]: 8 - 10; Activity (THP-1 [6]): Non-Toxic |
| NNC(=O)c1ccncc1 [ISONIAZID] | 0.39 µM (≈ 0.0535 µg/mL) | fold change (FC) [4]: 30 |
| Cc1ccc(C(=O)N2CCC(Cn3c(C(C)C)nc4cc(C(=O)O)ccc43)CC2)cc1 | 25 µM (≈ 10.5 µg/mL) |  |
| Cc1ccc(C(=O)Nc2ccc3c(c2)NC(=O)Cn2c-3nc3ccccc32)cc1 | 0.39 µM (≈ 0.149 µg/mL) | Activity (THP-1 [6]): Non-Toxic |
| CC(C)c1nc2cc(C(=O)O)ccc2n1-c1cccc([N+](=O)[O-])c1 | 25 µM (≈ 8.13 µg/mL) |  |
| O=C1Cn2c(nc3ccccc32)-c2ccc(NC(=O)c3ccccc3)cc2N1 | > 50 µM |  |
| O=C1Cn2c(nc3ccccc32)-c2ccc(NC(=O)c3ccc(F)cc3)cc2N1 | 0.195 µM (≈ 0.0753 µg/mL) | fold change (FC) [4]: 8 - 10; Activity (THP-1 [5]): Non-Toxic |
| CC(C)c1nc2cc(C(=O)O)ccc2n1-c1ccc(Br)cc1 | 50 µM (≈ 18 µg/mL) |  |
| COc1ccc(C(=O)Nc2ccc3c(c2)NC(=O)Cn2c-3nc3ccccc32)cc1 | 3.12 µM (≈ 1.25 µg/mL) |  |
| CC(C)c1nc2cc(C(=O)O)ccc2n1-c1ccc(O)cc1 | 50 µM (≈ 14.8 µg/mL) |  |
| O=C1Cn2c(nc3ccccc32)-c2ccc(NC(=O)c3ccc(Br)cc3)cc2N1 | > 50 µM |  |
| CC(C)c1nc2cc(C(=O)O)ccc2n1-c1cccnc1 | 50 µM (≈ 14.1 µg/mL) |  |
| O=C1Cn2c(nc3ccccc32)-c2ccc(NC(=O)c3ccc(Cl)cc3)cc2N1 | 1.56 µM (≈ 0.628 µg/mL) | fold change (FC) [4]: 8 - 10; Activity (THP-1 [5]): Non-Toxic |
